Measured values gathered from unrelated publications.
Protocols differ between the studies behind these lines.
OPRK1: Kappa-type opioid receptor (OPRK1, Cavia porcellus, UniProt P41144)
ADRA1A: Alpha-1A adrenergic receptor (ADRA1A, Homo sapiens, UniProt P35348)

Cc1cc(O)cc(C)c1C[C@H](N)C(=O)N[C@H](CCCNC(=N)N)C(=O)N[C@@H](Cc1c(C)cccc1C(C)C)C(=O)N[C@@H](CCCCN)C(N)=O  Ki (OPRK1; ligand displacement, radioligand; cell membranes): 0.000236 µM
C[C@@H](NC(=O)[C@@H](N)Cc1ccc(O)cc1)C(=O)NCC(=O)N[C@@H](Cc1ccccc1)C(=O)N(C)CCC[C@@]1(c2ccc(F)cc2)OCc2cc(C#N)ccc21  Ki (ADRA1A; ligand displacement, radioligand): 6.8 µM
Cc1nccc2c1[nH]c1ccccc12  Ki (Amine oxidase [flavin-containing] A (MAOA, Homo sapiens, UniProt P21397); enzyme activity, inhibitor): 0.58 µM
Cc1cc(O)cc(C)c1C[C@H](N)C(=O)N[C@H](C)C(=O)NCC(=O)N[C@@H](Cc1ccc(Cl)cc1)C(=O)N(C)CCC[C@@]1(c2ccc(F)cc2)OCc2cc(C#N)ccc21  Ki (ADRA1A; ligand displacement, radioligand): 4.6 µM
Nc1ncnc2c1ncn2[C@@H]1O[C@H](COP(=O)(O)OP(=O)(O)NP(=O)(O)O)[C@@H](O)[C@H]1O  Ki (lptB (Escherichia coli, UniProt P0A9V1); ATPase activity, inhibitor): 25000 µM
Cc1cc(C)c(C[C@H](NC(=O)[C@@H](CCCNC(=N)N)NC(=O)[C@@H](N)Cc2c(C)cc(O)cc2C)C(=O)N[C@@H](CCCCN)C(N)=O)c(C)c1  Ki (OPRK1; ligand displacement, radioligand; cell membranes): 0.048 µM
CC[C@H](C)[C@H](NC(=O)[C@H](CCCNC(=N)N)NC(=O)[C@H](CC(C)C)NC(=O)[C@@H](N)Cc1ccccc1)C(=O)N[C@@H](CCCNC(=N)N)C(=O)N1CCC[C@H]1C(=O)N[C@@H](CCCCN)C(=O)O  Ki (ADRA1A; cell-free assay, radioligand): > 10 µM
C[C@H]1CC[C@@]2(OC1)O[C@H]1C[C@H]3[C@@H]4CC[C@@H]5C[C@@H](O[C@@H]6O[C@H](CO)[C@H](O)[C@H](O)[C@H]6O[C@@H]6O[C@H](CO)[C@@H](O)[C@H](O)[C@H]6O)CC[C@]5(C)[C@H]4CC[C@]3(C)[C@H]1[C@@H]2C  Kd (Angiotensin-converting enzyme 2 (ACE2, Homo sapiens, UniProt Q9BYF1); binding): 61.7 µM
CC[C@H](C)[C@H](NC(=O)[C@H](CC(=O)O)NC(=O)[C@H](CC(N)=O)NC(=O)[C@@H](NC(=O)[C@H](Cc1ccccc1)NC(=O)[C@H](CO)NC(=O)CNC(=O)[C@H](CC(=O)O)NC(=O)[C@H](C)NC(=O)[C@@H](N)Cc1c[nH]cn1)[C@@H](C)O)C(=O)N[C@@H](CC(N)=O)C(=O)N[C@@H](CCCCN)C(=O)N[C@H](C(=O)N[C@@H](CC(C)C)C(=O)N[C@@H](CC(=O)O)C(=O)N[C@H](C(=O)N[C@H](C(=O)N[C@@H](C)C(=O)N[C@@H](C)C(=O)N[C@@H](CCC(N)=O)C(=O)N[C@@H](CCC(=O)O)C(=O)N[C@@H](Cc1ccccc1)C(=O)N[C@@H](CC(C)C)C(=O)N[C@@H](CC(=O)O)C(=O)N[C@@H](Cc1c[nH]c2ccccc12)C(=O)N[C@H](C(=O)N[C@H](C(=O)N[C@@H](CC(N)=O)C(=O)N[C@H](C(=O)N[C@@H](CCC(N)=O)C(=O)N[C@H](C(=O)N[C@H](C(=O)N[C@@H](CCC(=O)O)C(=O)O)[C@@H](C)O)C(C)C)[C@@H](C)O)[C@@H](C)CC)C(C)C)[C@@H](C)CC)[C@@H](C)CC)C(C)C  EC50 (Glucagon-like peptide 2 receptor (GLP2R, Homo sapiens, UniProt O95838); reporter gene, agonist, luciferase): > 1 µM
Cc1cc(O)cc(C)c1C[C@H](C)C(=O)N[C@@H]1CCCCC[C@@H](C(N)=O)NC(=O)[C@H](Cc2ccccc2)NC(=O)[C@H](Cc2ccccc2)NC1=O  Ki (OPRK1; ligand displacement, radioligand; cell membranes): 0.302 µM
N=C(N)NCCC[C@H]1NC(=O)[C@H](Cc2ccc(O)cc2)NC(=O)[C@H](CCCCN)NC(=O)[C@H](Cc2ccccc2)NC1=O  Ki (OPRK1; ligand displacement, radioligand; cell membranes): 0.0674 µM
CSCC[C@H](NC(=O)[C@H](Cc1c[nH]c2ccccc12)NC(=O)[C@@H](N)CO)C(=O)N[C@H](C(=O)N[C@H](C(=O)N1CCC[C@H]1C(=O)N[C@@H](Cc1c[nH]c2ccccc12)C(=O)NCC(=O)N[C@@H](Cc1ccccc1)C(=O)N[C@@H](Cc1c[nH]cn1)C(=O)N[C@@H](CC(C)C)C(=O)N1CCC[C@H]1C(=O)O)[C@@H](C)O)[C@@H](C)O  Kd (Chaperonin GroEL (groEL, Escherichia coli, UniProt P0A6F5); binding, ITC): 1.4 µM
Cc1cc(O)cc(C)c1C[C@H](C)C(=O)N[C@@H]1C/C=C\CC[C@@H](C(N)=O)NC(=O)[C@H](Cc2ccccc2)NC(=O)[C@H](Cc2ccccc2)NC1=O  Ki (OPRK1; ligand displacement, radioligand; cell membranes): 0.185 µM
